Key:
[1] = test system: 31 clinical strains of S. aureus (5 methicillin-susceptible, 26 resistant); experiment: MIC against a panel of 31 clinical strains of S. aureus; type: cell-based, Staphylococcus aureus; details: ~10^5 CFU/mL, negative control
Method in brief: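 Exponential-phase bacteria were diluted to ~10⁵ CFU/mL in TSB or MHB and added to serially diluted test compound (in water). Plates were incubated at 37°C for 20 h and growth was read as absorbance at 600 nm. Water-only wells served as the untreated control and medium as the blank.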

[2] = test system: pUC19 plasmid; experiment: DNA gel retardation experiment; type: binding; details: two peptide concentrations (Figure S2)
[3] = test system: S. aureus USA300 LAC infection; experiment: Invertebrate wax moth infection model; type: in vivo, Galleria mellonella; details: 64 mg/kg, 1×10^6 CFU/insect, 30 per group, 5 days
Method in brief: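 Galleria mellonella larvae (~250 mg; 30 per group) were injected with test compound at 64 mg/kg in phosphate buffer 2 h before infection with S. aureus USA300 at 1×10⁶ CFU/insect. Larvae were kept at room temperature and scored live or dead daily for 5 days. Survival was compared by log-rank test.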

RIVQRIKDFL [RI-10]
inhibitory activity at 32 μM [1]: did not show any inhibitory activity
DNA retardation in the well [2]: unable to retard DNA
protection of the animals from infection-caused death [3]: did not protect the animals

Source: PMC12766539 (Molecular pharmaceutics, 2022)
